The structures appear in SMILES notation. Calls of active or inactive are those of the source. The rule behind the calls is not given here.

Data set [1] has as its system HeLa. Nature of the data set: Cytotoxicity against human HeLa cells. In kind it is functional, cell-based.
Data set [2] deals with HCT-116. Briefly: Cytotoxicity against human HCT116 cells. In kind it is functional, cell-based.
Data set [3] in a line: Antioxidant activity assessed as EDTA equivalent of chelating effect after 10 mins by spectrophotometric analysis. In kind it is functional. In outline:
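Ferrous-ion chelation: compounds or EDTA standard added to 2 mmol/L FeCl2 solution, then 5 mmol/L ferrozine added to start reaction. Mixture shaken vigorously and left 10 min at room temperature. Absorbance read at 562 nm. Activity expressed as mg EDTA equivalent/g.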

The target of data set [4] is Albumin (Bos taurus, UniProt P02769). Briefly: Binding affinity to bovine serum albumin at 25 uM by fluorescence spectra analysis. In kind it is ADME. The note with it: cattle, isolated protein.
Sequence of Albumin (P02769 whole entry): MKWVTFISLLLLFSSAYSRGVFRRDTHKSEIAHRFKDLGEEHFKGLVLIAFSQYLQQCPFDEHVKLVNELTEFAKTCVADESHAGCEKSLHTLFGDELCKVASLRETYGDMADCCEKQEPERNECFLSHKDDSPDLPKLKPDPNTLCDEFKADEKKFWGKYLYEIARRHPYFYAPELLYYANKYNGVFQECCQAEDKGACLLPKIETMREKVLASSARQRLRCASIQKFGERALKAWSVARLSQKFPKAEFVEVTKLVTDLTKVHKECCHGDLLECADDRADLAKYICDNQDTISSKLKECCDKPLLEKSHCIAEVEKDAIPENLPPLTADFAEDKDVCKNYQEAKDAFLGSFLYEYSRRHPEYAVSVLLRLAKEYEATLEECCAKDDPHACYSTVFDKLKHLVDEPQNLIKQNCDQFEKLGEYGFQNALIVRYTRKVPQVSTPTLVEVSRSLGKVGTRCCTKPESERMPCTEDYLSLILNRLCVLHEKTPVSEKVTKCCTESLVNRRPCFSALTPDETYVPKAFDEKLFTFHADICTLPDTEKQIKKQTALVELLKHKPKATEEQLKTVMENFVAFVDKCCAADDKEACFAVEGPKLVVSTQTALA
Data set [5] has as its system DNA. Nature of the data set: Displacement of ethidium bromide from calf thymus DNA by spectrometric analysis. Type of data set: nucleic-acid assay. The note with it: Bos taurus. A digest of the protocol:
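Competitive EtBr displacement from CT-DNA monitored by emission spectroscopy. Kq taken as slope of I0/I versus [Q]. Kapp obtained from KEB[EB] = Kapp[compound], using compound concentration giving 50% loss of EB fluorescence, KEB = 1.0 × 10^7 M−1, [EB] = 5 μM.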

Data set [6] is described as follows: Antioxidant activity assessed as trolox equivalents of ABTS radical scavenging activity after 30 mins by TEAC assay. In kind it is functional. A digest of the protocol:
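ABTS (7 mM in water) was oxidized with 2.45 mM potassium persulfate (final) for 12–16 h in the dark at room temperature. The radical was diluted in ethanol to A734 0.700 ± 0.02 at 30 °C, then added to sample or Trolox standards (final 0–15 μM). A734 was read at 30 °C, 30 min after mixing. Results are given as μmol Trolox equivalent/g.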

Data set [7] is described as follows: Antioxidant activity assessed as hydroxyl radical scavenging activity after 15 mins by spectrophotometric analysis. Type of data set: functional.
The nature of data set [8]: Antioxidant activity assessed as superoxide radical scavenging activity by NBT reduction assay. Type of data set: functional.
Data set [9] relates to Radical scavenging activity. Briefly: Antioxidant activity assessed as DPPH radical scavenging activity. In kind it is functional.
In data set [10] the test system is AGS. Briefly: Cytotoxicity against human AGS cells. In kind it is functional, cell-based.
The test system of data set [11] is DNA. Briefly: Binding affinity to calf thymus DNA by absorption titration. The note with it: Bos taurus.

`C=CCC(CC=C)(CC=C)c1ccc(CCCCCCCCC)cc1O`: the result in data set [1], in [2] and in [10] was inactive. Besides, the Activity in data set [3] was 8.4 mg/g; in [4], “Active”; in data set [6], 4020 µmol/g. Moreover, the Kapp in [5] turned out to be 0.34 ×10⁵ /M. The same compound returned a Kq in data set [5] of 0.68 ×10⁴ /M. In addition, the IC50 in data set [7] stood at 31.1 µM; in data set [8], 32.8 µM; in data set [9], 14.9 µM. The same compound showed a Kb in [11] of 2.23 ×10⁴ /M.

In the case of `CC(C)C[C@H](NC(=O)[C@@H](O)C[C@H](N)CN)C(N)=O`, the outcome in data set [1], in data set [2] and in data set [10] was inactive. In addition, the Activity in data set [3] is 11.9 mg/g; in data set [4] it was “Active”; in [6], 4090 µmol/g. Moreover, the Kapp in [5] came out at 0.13 ×10⁵ /M. Further, the Kq in data set [5] is 0.26 ×10⁴ /M. In addition, the IC50 in data set [7] stood at 35.5 µM; in data set [8], 34.6 µM; in data set [9] it was 34.7 µM. This compound also displayed a Kb in data set [11] of 2.36 ×10⁴ /M.

Turning to `Cc1cc(C(C)(C)C)c(O)c(C(C)(C)C)c1` [BUTYLATED HYDROXYTOLUENE], the Activity was 15.4 mg/g in data set [3] and 6050 µmol/g in data set [6]. Moreover, the IC50 in [7] turned out to be 11.5 µM; in data set [8] it was 8.6 µM; in data set [9], 4.5 µM.

In the case of `CC(C)(C)c1cc(CCC(=O)O)cc(C(C)(C)C)c1F`, the result in data set [1], in data set [2] and in data set [10] was inactive. The Activity in [3] is 4.5 mg/g; in data set [4], “Active”; in data set [6], 6740 µmol/g. This compound registered a Kapp in data set [5] of 1.6 ×10⁵ /M. This compound also showed a Kq in data set [5] of 1.71 ×10⁴ /M. Besides, the IC50 in data set [7] is 25.8 µM; in data set [8], 8.4 µM; in data set [9] it was 8.4 µM. In data set [11], this compound yielded a Kb of 3.13 ×10⁴ /M.

With `C[C@@H]1O[C@@H](OC[C@H]2O[C@@H](Oc3c(-c4ccc(O)c(O)c4)oc4cc(O)cc(O)c4c3=O)[C@H](O)[C@@H](O)[C@@H]2O)[C@H](O)[C@H](O)[C@H]1O` [RUTIN], the figures for the Activity in [3] and in [6] were 18.5 mg/g and 10100 µmol/g, respectively. Besides, the results for the IC50 in [7], in data set [8] and in data set [9] were 19.4 µM, 4.7 µM and 4.7 µM, respectively.
